From ChEMBL document CHEMBL1649472, “Soft-tissue penetration of ceftobiprole in healthy volunteers determined by in vivo microdialysis” (Antimicrob Agents Chemother, 2009)
In brackets after ≈: the same amount, converted by molar mass.

Columns and labels:
[1] = AUC in plasma of healthy human at 500 mg, po administered at tablet formulation with maximum release by microdialysis; assay type: ADME, organism-based
[2] = AUC in plasma of healthy human at 500 mg, po administered at tablet formulation with immediate release by microdialysis; assay type: ADME, organism-based
[3] = AUC in plasma of healthy human at 750 mg. po administered at tablet formulation with maximum release by microdialysis; assay type: ADME, organism-based
[4] = AUC in plasma of healthy human at 400 mg, po by microdialysis; assay type: ADME, organism-based
[5] = AUC (0 to infinity) in adipose tissue of healthy human at 200 mg/l administered via microdialysis probe up to 12 hrs; assay type: ADME; set-up: time infinity
Method in brief: (§1)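 Twelve healthy volunteers were given a single 500 mg dose as a 2-h i.v. infusion. Microdialysis probes in skeletal muscle and s.c. adipose tissue were perfused with lactated Ringer's at 1.5 μl/min. Each probe was calibrated by retrodialysis with drug at 200 mg/liter, followed by a 4-h washout. Dialysate was collected every 20 min to 12 h, then at 16 and 24 h, and assayed by HPLC-UV. Values were recovery-corrected and analysed noncompartmentally.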

[6] = Half life in adipose tissue of healthy human at 200 mg/l administered via microdialysis probe up to 12 hrs; assay type: ADME, tissue-based; method in brief: as §1
[7] = fT>MIC in adipose tissue of healthy human at 500 mg, iv by microdialysis
[8] = AUC (0 to infinity) in plasma of healthy human at […] up to 12 hrs; assay type: ADME; set-up: time infinity
Method in brief: (§2)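 Twelve healthy volunteers received a single 500 mg dose as a 2-h i.v. infusion. K2EDTA blood was drawn from the opposite arm from predose to 24 h over 13 timepoints. Plasma was precipitated with acetonitrile/formic acid and perchloric acid. Protein binding was measured by ultrafiltration at 2 and 12 h, and free levels were derived per subject. Analysis was noncompartmental: linear-trapezoidal AUC, with λz from terminal-phase regression.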

[9] = Cmax in muscle of healthy human at 200 mg/l administered via microdialysis probe up to 12 hrs; assay type: ADME, organism-based, Muscle tissue; method in brief: as §1
[10] = AUClast in muscle of healthy human at 200 mg/l administered via microdialysis probe up to 12 hrs; assay type: ADME, tissue-based, Muscle tissue; set-up: time < 12 hr; method in brief: as §1
[11] = AUC (0 to infinity) in muscle of healthy human at 200 mg/l administered via microdialysis probe up to 12 hrs; assay type: ADME, tissue-based, Muscle tissue; set-up: time infinity; method in brief: as §1
[12] = fT>MIC in skeletal muscle of healthy human at 500 mg, iv by microdialysis
[13] = test system: Staphylococcus aureus; experiment: Antibacterial activity against methicillin-resistant Staphylococcus aureus; assay type: functional
[14] = test system: Streptococcus pneumoniae; experiment: Antibacterial activity against penicillin-resistant Streptococcus pneumoniae; assay type: functional
[15] = Cmax in adipose tissue of healthy human at 200 mg/l administered via microdialysis probe up to 12 hrs; assay type: ADME, organism-based; method in brief: as §1
[16] = Ratio of AUC in adipose tissue to fAUC in plasma of healthy human at 200 mg/l administered via microdialysis probe up to 12 hrs; assay type: ADME; settings: other
[17] = Volume of distribution at steady state in plasma of healthy human at […] […]; assay type: ADME, organism-based; settings: read-out: Vdss; method in brief: as §2
[18] = Half life in muscle of healthy human at 200 mg/l administered via microdialysis probe up to 12 hrs; assay type: ADME, tissue-based, Muscle tissue; method in brief: as §1
[19] = AUClast in adipose tissue of healthy human at 200 mg/l administered via microdialysis probe up to 12 hrs; assay type: ADME; set-up: time < 12 hr; method in brief: as §1

## N[C@@H](C(=O)N[C@@H]1C(=O)N2C(C(=O)O)=C(Cl)CS[C@H]12)c1ccccc1 [CEFACLOR ANHYDROUS]
[1]
  AUC: 13.7 µg·h/mL
[2]
  AUC: 17.6 µg·h/mL
[3]
  AUC: 22.1 µg·h/mL

## C=CC1=C(C(=O)O)N2C(=O)[C@@H](NC(=O)/C(=N\OCC(=O)O)c3csc(N)n3)[C@H]2SC1 [CEFIXIME]
[4]
  AUC: 25.6 µg·h/mL

## COCC1=C(C(=O)O)N2C(=O)[C@@H](NC(=O)/C(=N\OC)c3csc(N)n3)[C@H]2SC1 [CEFPODOXIME]
[4]
  AUC: 22.4 µg·h/mL

## Nc1nc(/C(=N/O)C(=O)N[C@@H]2C(=O)N3C(C(=O)O)=C(/C=C4\CCN([C@@H]5CCNC5)C4=O)CS[C@H]23)ns1 [CEFTOBIPROLE]
[5]
  AUC(0-inf): 36.5 µg·h/mL
[6]
  half-life: 2.56 h
[7]
  Efficacy: 35.1%
[8]
  AUC(0-inf): 98 µg·h/mL
[9]
  Cmax: 14 µg/mL
[10]
  AUC(0-t) at 12 h: 50.6 µg·h/mL
[11]
  AUC(0-inf): 53.2 µg·h/mL
[12]
  Efficacy: 53.6%
[13]
  MIC90: 2 mg/L (≈ 3.74 µM)
[14]
  MIC90: 2 mg/L (≈ 3.74 µM)
[15]
  Cmax: 9.61 µg/mL
[16]
  Ratio AUC: 0.49
[17]
  Vd: 14.6 L
[18]
  half-life: 2.61 h
[19]
  AUC(0-t) at 12 h: 34.3 µg·h/mL
